Assay [1] addresses CDK7/Cyclin H/MNAT1 (Homo sapiens, UniProt P50613). The assay is described as follows: Adapta Eu kinase assay. It counts as biochemical. Summed up:
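CDK7/Cyclin H/MNAT1 complex tested by an outside contract service in Adapta Eu format, with ATP at its Km concentration.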

Assay [2] has as its target CDK7 (Homo sapiens, UniProt P50613). Description: Immunoblot analysis of CDK7 degradation in Jurkat cells. Type of assay: cell-based. As to conditions: Jurkat cells, 16 h, Western blot. Summed up:
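Jurkat cells received test compound at 0.1 or 1 μM for 16 h, 0.1 μM for 0.5–24 h, or a concentration series for 6 h. Other arms were pretreated 2 h with MG132, MLN-4924, parent CDK7 inhibitor or VHL ligand, or used VHL-knockout Jurkat (6 h). Blots: RIPA lysis, 4–20% SDS-PAGE, nitrocellulose, anti-CDK7 1:1000, β-actin 1:5000, IRDye secondaries. Mean ± SEM of three biological replicates.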
(In western blotting, separated proteins are transferred to a membrane and probed.)

Read-outs that look alike come from different tables or passages of the source.

Sequence of CDK7/Cyclin H/MNAT1 (P50613 whole entry): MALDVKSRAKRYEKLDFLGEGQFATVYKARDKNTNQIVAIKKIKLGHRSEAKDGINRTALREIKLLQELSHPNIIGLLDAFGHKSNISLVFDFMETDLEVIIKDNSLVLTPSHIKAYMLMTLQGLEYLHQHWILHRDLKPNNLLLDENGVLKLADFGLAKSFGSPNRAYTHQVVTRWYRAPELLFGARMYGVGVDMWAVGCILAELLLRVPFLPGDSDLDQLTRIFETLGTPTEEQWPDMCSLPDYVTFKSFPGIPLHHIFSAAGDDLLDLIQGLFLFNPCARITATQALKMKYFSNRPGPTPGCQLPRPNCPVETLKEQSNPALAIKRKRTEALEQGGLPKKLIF
Sequence of CDK7/Cyclin H/MNAT1 (P51946 whole entry partner): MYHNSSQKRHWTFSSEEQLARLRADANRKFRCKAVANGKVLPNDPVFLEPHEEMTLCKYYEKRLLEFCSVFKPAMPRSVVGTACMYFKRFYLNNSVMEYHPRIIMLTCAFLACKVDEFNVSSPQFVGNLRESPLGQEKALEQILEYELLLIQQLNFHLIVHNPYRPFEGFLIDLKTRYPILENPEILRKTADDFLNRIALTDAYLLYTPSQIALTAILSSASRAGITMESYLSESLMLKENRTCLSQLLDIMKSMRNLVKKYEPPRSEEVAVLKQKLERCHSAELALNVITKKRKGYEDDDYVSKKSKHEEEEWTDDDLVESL
Sequence of CDK7/Cyclin H/MNAT1 (P51948 whole entry partner): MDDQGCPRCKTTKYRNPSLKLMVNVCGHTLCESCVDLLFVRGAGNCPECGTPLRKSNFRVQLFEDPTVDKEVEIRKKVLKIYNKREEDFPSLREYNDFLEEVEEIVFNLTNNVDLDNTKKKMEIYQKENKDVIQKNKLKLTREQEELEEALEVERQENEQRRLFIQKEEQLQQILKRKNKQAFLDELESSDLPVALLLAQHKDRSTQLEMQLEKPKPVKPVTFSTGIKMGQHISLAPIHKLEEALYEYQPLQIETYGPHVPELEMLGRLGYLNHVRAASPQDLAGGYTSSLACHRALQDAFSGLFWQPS
Sequence of CDK7 (P50613 2-346 limits assumed): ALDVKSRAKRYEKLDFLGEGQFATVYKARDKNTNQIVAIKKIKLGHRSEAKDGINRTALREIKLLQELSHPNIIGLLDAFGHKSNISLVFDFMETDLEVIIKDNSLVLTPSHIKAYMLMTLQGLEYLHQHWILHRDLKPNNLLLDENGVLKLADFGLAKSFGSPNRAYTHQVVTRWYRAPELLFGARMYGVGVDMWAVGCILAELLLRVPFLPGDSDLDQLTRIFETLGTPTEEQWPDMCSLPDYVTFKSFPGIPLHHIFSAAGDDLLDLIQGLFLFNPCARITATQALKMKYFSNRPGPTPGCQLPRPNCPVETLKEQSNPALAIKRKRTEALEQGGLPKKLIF
Sequence of CDK7 (P51946 whole entry partner): as the sequence (P51946 whole entry partner) above
Sequence of CDK7 (P51948 whole entry partner): as the sequence (P51948 whole entry partner) above

As usually defined, the IC50 is the midpoint of a concentration-inhibition curve. The compound `Cc1ncsc1-c1ccc([C@H](C)NC(=O)[C@@H]2C[C@@H](O)CN2C(=O)[C@@H](NC(=O)CCCCCCCNC(=O)c2ccc(C(=O)Nc3n[nH]c4c3CN(C(=O)N[C@H](CN(C)C)c3ccccc3)C4(C)C)cc2)C(C)(C)C)cc1` [Compound 13, N1-(5-(((S)-2-(dimethylamino)-1-phenylethyl)carbamoyl)-6,6-dimethyl-1,4,5,6-tetrahydropyrrolo[3,4-c]pyrazol-3-yl)-N4-(8-(((S)-1-((2S,4R)-4-hydroxy-2-(((S)-1-(4-(4-methylthiazol-5-yl)phenyl)ethyl)carbamoyl)pyrrolidin-1-yl)-3,3-dimethyl-1-oxobutan-2-yl)amino)-8-oxooctyl)terephthalamide] had an IC50 in assay [1] of 7.8 nM. The “reduction in CDK7 protein” value in assay [2] (0.1 μM or 1 μM) is reported as “more than 80%”.
As to `CC(=O)N[C@H](C(=O)N1C[C@H](O)C[C@H]1C(=O)N[C@@H](C)c1ccc(-c2scnc2C(=O)NCCCCCNC(=O)c2ccc(C(=O)Nc3n[nH]c4c3CN(C(=O)N[C@H](CN(C)C)c3ccccc3)C4(C)C)cc2)cc1)C(C)(C)C` [Compound 22, N1-(5-(5-(4-((S)-1-((2S,4R)-1-((S)-2-acetamido-3,3-dimethylbutanoyl)-4-hydroxypyrrolidine-2-carboxamido)ethyl)phenyl)thiazole-4-carboxamido)pentyl)-N4-(5-(((S)-2-(dimethylamino)-1-phenylethyl)carbamoyl)-6,6-dimethyl-1,4,5,6-tetrahydropyrrolo[3,4-c]pyrazol-3-yl)terephthalamide], in assay [2] (1 μM), the “CDK7 degradation (in words)” value is recorded as “moderate reduction of CDK7 protein levels”.
In the case of “N1-(5-(((R)-2-(dimethylamino)-1-phenylethyl)carbamoyl)-6,6-dimethyl-1,4,5,6-tetrahydropyrrolo[3,4-c]pyrazol-3-yl)-N4-((S)-14-((2S,4R)-4-hydroxy-2-(((S)-1-(4-(4-methylthiazol-5-yl)phenyl)ethyl)carbamoyl)pyrrolidine-1-carbonyl)-15,15-dimethyl-12-oxo-3,6,9-trioxa-13-azahexadecyl)terephthalamide [Compound 16]”, in assay [1] (read-out: IC50 (CDK7 binding affinity, Table 2), VHL-based compounds, Adapta Eu kinase assay, Km ATP), the IC50 worked out at 13.7 nM.
Consider `Cc1ncsc1-c1ccc(CNC(=O)C2CC(O)CN2C(=O)C(NC(=O)C2(F)CC2)C(C)(C)C)c(OCCCCCCCCNC(=O)c2ccc(C(=O)Nc3n[nH]c4c3CN(C(=O)N[C@H](CN(C)C)c3ccccc3)C4(C)C)cc2)c1` (stereo partly drawn) [Compound 20, N1-(5-(((S)-2-(dimethylamino)-1-phenylethyl)carbamoyl)-6,6-dimethyl-1,4,5,6-tetrahydropyrrolo[3,4-c]pyrazol-3-yl)-N4-(8-(2-((1-(2-(1-fluorocyclopropane-1-carboxamido)-3,3-dimethylbutanoyl)-4-hydroxypyrrolidine-2-carboxamido)methyl)-5-(4-methylthiazol-5-yl)phenoxy)octyl)terephthalamide], for which the IC50 in assay [1] was 12.1 nM. In assay [2] (1 μM), the “CDK7 degradation (in words)” value is “moderate reduction of CDK7 protein levels”.
Consider `CN(C)C[C@@H](NC(=O)N1Cc2c(NC(=O)c3ccc(C(=O)NCCCC#Cc4cccc5c4C(=O)N(C4CCC(=O)NC4=O)C5=O)cc3)n[nH]c2C1(C)C)c1ccccc1` (stereo partly drawn) [Compound 8, N1-(5-(((S)-2-(dimethylamino)-1-phenylethyl)carbamoyl)-6,6-dimethyl-1,4,5,6-tetrahydropyrrolo[3,4-c]pyrazol-3-yl)-N4-(5-(2-(2,6-dioxopiperidin-3-yl)-1,3-dioxoisoindolin-4-yl)pent-4-yn-1-yl)terephthalamide], for which the IC50 in assay [1] is 6.9 nM.
In turn, `Cc1ncsc1-c1ccc([C@H](C)NC(=O)[C@@H]2C[C@@H](O)CN2C(=O)[C@@H](NC(=O)CCOCCOCCNC(=O)c2ccc(C(=O)Nc3n[nH]c4c3CN(C(=O)N[C@H](CN(C)C)c3ccccc3)C4(C)C)cc2)C(C)(C)C)cc1` [Compound 15, N1-(5-(((S)-2-(dimethylamino)-1-phenylethyl)carbamoyl)-6,6-dimethyl-1,4,5,6-tetrahydropyrrolo[3,4-c]pyrazol-3-yl)-N4-(2-(2-(3-(((S)-1-((2S,4R)-4-hydroxy-2-(((S)-1-(4-(4-methylthiazol-5-yl)phenyl)ethyl)carbamoyl)pyrrolidin-1-yl)-3,3-dimethyl-1-oxobutan-2-yl)amino)-3-oxopropoxy)ethoxy)ethyl)terephthalamide] had an IC50 in assay [1] of 7.6 nM.
As for `Cc1ncsc1-c1ccc([C@H](C)NC(=O)[C@@H]2C[C@@H](O)CN2C(=O)[C@@H](NC(=O)CCNC(=O)c2ccc(C(=O)Nc3n[nH]c4c3CN(C(=O)N[C@H](CN(C)C)c3ccccc3)C4(C)C)cc2)C(C)(C)C)cc1` [Compound 10, N1-(5-(((S)-2-(dimethylamino)-1-phenylethyl)carbamoyl)-6,6-dimethyl-1,4,5,6-tetrahydropyrrolo[3,4-c]pyrazol-3-yl)-N4-(3-(((S)-1-((2S,4R)-4-hydroxy-2-(((S)-1-(4-(4-methylthiazol-5-yl)phenyl)ethyl)carbamoyl)pyrrolidin-1-yl)-3,3-dimethyl-1-oxobutan-2-yl)amino)-3-oxopropyl)terephthalamide], the “CDK7 degradation (in words)” value in assay [2] (1 μM) was “moderate degradation”.
As to `Cc1ncsc1-c1ccc(CNC(=O)C2CC(O)CN2C(=O)C(NC(=O)C2(F)CC2)C(C)(C)C)c(OCCOCCOCCNC(=O)c2ccc(C(=O)Nc3n[nH]c4c3CN(C(=O)N[C@H](CN(C)C)c3ccccc3)C4(C)C)cc2)c1` (stereo partly drawn) [Compound 21, N1-(5-(((S)-2-(dimethylamino)-1-phenylethyl)carbamoyl)-6,6-dimethyl-1,4,5,6-tetrahydropyrrolo[3,4-c]pyrazol-3-yl)-N4-(2-(2-(2-(2-((1-(2-(1-fluorocyclopropane-1-carboxamido)-3,3-dimethylbutanoyl)-4-hydroxypyrrolidine-2-carboxamido)methyl)-5-(4-methylthiazol-5-yl)phenoxy)ethoxy)ethoxy)ethyl)terephthalamide], in assay [1], the IC50 amounted to 13.4 nM. Besides, in assay [2] (1 μM), the “CDK7 degradation (in words)” value is recorded as “moderate reduction of CDK7 protein levels”.
`Cc1ncsc1-c1ccc([C@H](C)NC(=O)[C@@H]2C[C@@H](O)CN2C(=O)[C@@H](NC(=O)CCCCCc2ccc(C(=O)Nc3n[nH]c4c3CN(C(=O)N[C@H](CN(C)C)c3ccccc3)C4(C)C)cc2)C(C)(C)C)cc1` [Compound 18, N-((S)-2-(dimethylamino)-1-phenylethyl)-3-(4-(6-(((S)-1-((2S,4R)-4-hydroxy-2-(((S)-1-(4-(4-methylthiazol-5-yl)phenyl)ethyl)carbamoyl)pyrrolidin-1-yl)-3,3-dimethyl-1-oxobutan-2-yl)amino)-6-oxohexyl)benzamido)-6,6-dimethyl-4,6-dihydropyrrolo[3,4-c]pyrazole-5(1H)-carboxamide] displayed an IC50 in assay [1] of 20.3 nM. Further, in assay [2] (0.1 μM or 1 μM), the “CDK7 degradation (in words)” value was “slightly decreased degradation activity”.

(Values after article PMC11316633 (European journal of medicinal chemistry, 2024).)
